Experimental data published in ChEMBL document CHEMBL2016497, “Analogs of the RSK inhibitor SL0101: optimization of in vitro biological stability” (Bioorg Med Chem Lett, 2012).
Active and inactive are the calls of the source. The calls are words filed in the database; no cut-off is given here.

Assays:
MCF7 [1] = test: Down regulation of cyclin D1 level in human MCF7 cells at 100 uM at 48 hrs by immunoblotting analysis relative to control; format: functional, cell-based
Method in brief: (§1)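 MCF7 cells treated at 100 μM; at each time point cells were lysed and lysates immunoblotted for cyclin D1 versus control, each compound analyzed on a single membrane.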

MCF7 [2] = test: Antiproliferative activity against human MCF7 cells at 50 uM after 48 hrs by CellTiter-GloTM assay; format: functional, cell-based
Method in brief: (§2)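 MCF-10A and MCF7 cells exposed to inhibitor at 50 μM; growth compared with vehicle. n=3 in quadruplicate.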

MCF7 [3] = test: Antiproliferative activity against human MCF7 cells at 100 uM after 96 hrs by CellTiter-GloTM assay; format: functional, cell-based
Method in brief: (§3)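 Stability time course: MCF7 cells given inhibitor (100μM) at plating (time 0); percentage of growth measured at set time points versus vehicle. n=3 in quadruplicate.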

MCF7 [4] = test: Antiproliferative activity against human MCF7 cells at 100 uM after 48 hrs by CellTiter-GloTM assay; format: functional, cell-based; method in brief: as §3
MCF7 [5] = test: Down regulation of cyclin D1 level in human MCF7 cells at 100 uM at 96 hrs by immunoblotting analysis relative to control; format: functional, cell-based; method in brief: as §1
MCF-10A = test: Antiproliferative activity against human MCF10A cells at 50 uM after 48 hrs by CellTiter-GloTM assay; format: cell-based; method in brief: as §2
MCF7 [6] = test: Antiproliferative activity against human MCF7 cells after 48 hrs by CellTiter-GloTM assay; format: functional, cell-based; conditions: MCF7, 48 h
MCF7 [7] = test: Antiproliferative activity against human MCF7 cells at 100 uM after 144 hrs by CellTiter-GloTM assay; format: functional, cell-based; method in brief: as §3
[8] = Solubility of the compound; format: physicochemical
[9] = target: Ribosomal protein S6 kinase alpha-3 (Homo sapiens, UniProt P51812); test: Inhibition of His-tagged RSK2 expressed in Sf9 cells using ERalpha-Ser167 RLASTND as substrate after 120 mins by chemiluminescence assay
Chain of Ribosomal protein S6 kinase alpha-3 (P51812 whole entry): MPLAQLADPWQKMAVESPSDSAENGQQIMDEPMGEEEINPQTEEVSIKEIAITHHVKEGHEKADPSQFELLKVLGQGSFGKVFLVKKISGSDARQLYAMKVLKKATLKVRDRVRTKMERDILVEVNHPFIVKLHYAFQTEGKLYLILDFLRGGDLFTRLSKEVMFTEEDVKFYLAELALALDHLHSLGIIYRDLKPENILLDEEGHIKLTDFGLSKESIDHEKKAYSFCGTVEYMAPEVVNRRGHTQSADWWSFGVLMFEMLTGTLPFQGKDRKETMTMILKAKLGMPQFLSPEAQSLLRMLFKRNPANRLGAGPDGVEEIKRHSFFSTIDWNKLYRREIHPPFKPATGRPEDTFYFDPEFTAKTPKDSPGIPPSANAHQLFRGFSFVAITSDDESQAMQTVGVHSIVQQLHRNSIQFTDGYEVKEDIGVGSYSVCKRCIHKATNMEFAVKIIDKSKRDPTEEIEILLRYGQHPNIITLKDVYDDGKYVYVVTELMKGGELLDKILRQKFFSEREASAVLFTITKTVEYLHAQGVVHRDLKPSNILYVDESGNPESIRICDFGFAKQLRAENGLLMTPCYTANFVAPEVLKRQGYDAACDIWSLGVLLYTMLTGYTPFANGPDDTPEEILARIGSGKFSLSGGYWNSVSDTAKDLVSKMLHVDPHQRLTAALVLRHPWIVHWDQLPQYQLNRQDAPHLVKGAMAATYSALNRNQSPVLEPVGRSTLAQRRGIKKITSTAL

SMILES	IC50 (MCF7 [6]) [µM]	solubility [8]	Activity (MCF7 [3])	Activity (MCF7 [4])	Activity (MCF7 [7])	other results
CC(=O)O[C@@H]1[C@@H](OC(C)=O)[C@@H](O)[C@H](Oc2c(-c3ccc(O)cc3)oc3cc(O)cc(O)c3c2=O)O[C@H]1C	45.6		inactive	Active	inactive	Activity (MCF7 [1]): Active; Activity (MCF7 [2]): Active; Activity (MCF7 [5]): inactive; Activity (MCF-10A): Non-toxic
C[C@@H]1O[C@@H](Oc2c(-c3ccc(O)cc3)oc3cc(O)cc(O)c3c2=O)[C@H](O)[C@H](OC(=O)N2CCCC2)[C@H]1OC(=O)N1CCCC1		Insoluble				
C[C@@H]1O[C@@H](Oc2c(-c3ccc(O)cc3)oc3cc(O)cc(O)c3c2=O)[C@H](O)[C@H](OC(=O)N2CCOCC2)[C@H]1OC(=O)N1CCOCC1		soluble				

Second part, led by results:

IC50 (MCF7 [6]) [µM]	solubility [8]	SMILES	Activity (MCF7 [3])	Activity (MCF7 [4])	Activity (MCF7 [7])	other results
	Insoluble	C[C@@H]1O[C@@H](Oc2c(-c3ccc(O)cc3)oc3cc(O)cc(O)c3c2=O)[C@H](O)[C@H](OC(=O)N(C)C)[C@H]1OC(=O)N(C)C				
34.1		CC(=O)CO[C@@H]1[C@@H](OCC(C)=O)[C@@H](O)[C@H](Oc2c(-c3ccc(O)cc3)oc3cc(O)cc(O)c3c2=O)O[C@H]1C	inactive	inactive	inactive	IC50 [9]: 0.252 µM
